Hits are enriched below; roughly 2% of the tested compounds scored in any of these assays.
ATG4B inhibitor – blocks human ATG4B protease cleavage of LC3 substrate. Q9Y4P1. ATG4B cleavage of LC3-PLA2, NBD-HPC fluorescence, 1 h. inhibition, % at 8.33 µM. 340,000 tested, 0.51% active. AID 504462; in the data active = inhibition above about 40%
CSN deneddyl inh – inhibitors of human CSN-mediated cullin deneddylation; inhibition, % at 12.5 µM; AID 651999; 360,000 tested, 0.38% active; Purified CSN, SCF-Nedd8-OG deneddylation, fluorescence polarization;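 active = pattern-corrected inhibition above about 35%, with an unprinted fluorescence ratio check between 0.5 and 1.5, limit read from the data, passing the limit was not always enough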
Target sequence (Q92905 whole entry, looked up, one chain of several): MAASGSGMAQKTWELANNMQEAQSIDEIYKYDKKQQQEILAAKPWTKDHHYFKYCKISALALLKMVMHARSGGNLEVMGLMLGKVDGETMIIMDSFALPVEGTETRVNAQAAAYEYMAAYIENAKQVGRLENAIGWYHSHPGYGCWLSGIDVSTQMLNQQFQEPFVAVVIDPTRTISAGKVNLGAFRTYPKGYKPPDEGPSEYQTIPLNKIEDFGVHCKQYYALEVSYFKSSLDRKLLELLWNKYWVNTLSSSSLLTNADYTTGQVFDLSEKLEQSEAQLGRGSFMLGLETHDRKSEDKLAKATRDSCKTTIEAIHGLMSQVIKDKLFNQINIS
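Detection – fluorescence polarization · System – HEK293T-derived human Csn5 enzyme · Controls – substrate-only high control, full reaction low control · Timing – 90 min, room temperature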
SENP1 inh – inhibitors of human SENP1 SUMO protease catalytic domain. Q9P0U3. recombinant SENP1 catalytic domain, CyPet-SUMO1-YPet FRET cleavage. inhibition, % at 10 µM. 360,000 tested, 0.21% active;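 active = inhibition at least 30% at 10 µM, raw YFP signal under a set limit, fluorescence ratio 0.5 to 1.5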
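Controls: no-enzyme wells low, DMSO-plus-enzyme wells high control. Test system: human recombinant His6-tagged SENP1 catalytic domain enzyme. Reagent: SFCypet-SUMO1-SFYpet FRET protein substrate, 25 nM final. Doses: one dose per compound, 10 µM, 0.5% DMSO. Detection: FRET, CFP and YFP emission. Timing: 50 min reaction at room temperature.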
HNF4A DNA FP – change in binding of human HNF4 alpha to DNA. activity change, % at 10 µM. HNF4a-FITC DNA binding, fluorescence polarization, 1 h. 360,000 tested, 0.3% active; in the data active = activity change above about 30%, passing the limit was not always enough
TPT1 inhibitor – inhibitors of Candida albicans tRNA 2'-phosphotransferase TPT1; 300,000 tested, 0.81% active; AID 1962; recombinant caTPT1, FP RNA substrate dephosphorylation; inhibition, % at 5 µM;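 active = inhibition above the mean of all tested compounds plus 3 SD, set per screening campaign, cut at about 24% in these data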
Rpn11 inh – Rpn11 (human) deubiquitinase inhibition; human 26S proteasome, Ub4-pepOG fluorescence polarization; 20S core pre-blocked with epoxomicin; inhibition, % at 20 µM; 360,000 tested, 0.59% active; AID 588493;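 active = inhibition at 20 µM, scaled to each plate's controls, above about 33%, limit read from the data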
Target sequence (O00487 whole entry, looked up): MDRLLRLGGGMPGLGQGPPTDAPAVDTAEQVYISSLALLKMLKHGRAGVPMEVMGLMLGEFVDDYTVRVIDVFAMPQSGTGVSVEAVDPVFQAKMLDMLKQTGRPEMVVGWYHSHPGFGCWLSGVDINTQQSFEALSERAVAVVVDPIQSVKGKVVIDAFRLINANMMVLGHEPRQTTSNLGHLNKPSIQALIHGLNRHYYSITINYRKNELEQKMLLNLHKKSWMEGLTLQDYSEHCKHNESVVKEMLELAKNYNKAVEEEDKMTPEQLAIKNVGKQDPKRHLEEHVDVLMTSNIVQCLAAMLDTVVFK
Hits are given with their value; n = inactive; x = not tested or not shown; + = active, no number; ! = a repeat was not active.

SMILES | ATG4B inhibitor | CSN deneddyl inh | SENP1 inh | HNF4A DNA FP | TPT1 inhibitor | Rpn11 inh
O=C(c1ccc(S(=O)(=O)Nc2ccccc2F)cc1)N1CCN(c2ccccn2)CC1 | n | n | n | n | x | n
CCN(CC)C(=O)c1sc2nc(-c3cccs3)cc(-c3ccc(Cl)cc3)c2c1N | n | n | n | n | n | 37.0
COc1cc(OC)c(C(=O)OCC(=O)Nc2nnc(-c3ccccc3)o2)cc1OC | n | n | n | n | x | n
CNS(=O)(=O)c1ccc(NC(=O)c2cnn3c(C(F)F)cc(-c4ccccc4)nc23)cc1 | n | 71.8 | n | n | n | n
COc1ccc(Oc2nc(C)cc(C)c2S(=O)(=O)c2ccc(C)cc2)cc1 | n | n | n | n | n | n
Cc1ccc(/C=C2\SC(=S)N(/N=C/c3cc([N+](=O)[O-])ccc3O)C2=O)o1 | 46.6 | 56.1 | n | n | n | 45.6
CSC1=C(C#N)C(c2ccncc2)C(C(=O)Nc2ccccc2)=C(C)N1 (stereo not given) | n | 93.5 | n | n | n | n
CCOc1c(Cl)cc(/C=C/C(=O)N(CC)CC(=O)Nc2ccc(NC(C)=O)cc2)cc1OC | n | n | n | n | n | n
COc1cc(/C=C2\C(=N)N3N=C(S(C)(=O)=O)SC3=NC2=O)cc(OC)c1OCCOc1ccccc1C | 77.2 | n | n | n | n | n
COc1cc(O)c(C(C)=O)c(CC(=O)O)c1 | n | 35.0 | n | n | n | n
CCN(CC(=O)Nc1ccc(OC)cc1)CC(=O)Nc1ccc(Br)cc1F | n | n | n | n | n | n
Cc1cc(C)c(S(=O)(=O)/N=C2/C=C(SCC(=O)O)C(=O)c3ccccc32)cc1C | n | n | n | 37.6 | x | n
COc1cc(O)c(C=NN2C(=O)CSC2=S)c(OC)c1 | x | n | n | n | x | n
N#C/C(=C/C1=C(N2CCOCC2)C(=C/c2ccccc2)/CC1)C(=O)Nc1ccccc1F | n | 57.6 | n | n | x | x
CC(C)Oc1ccc(C(=O)Nc2ccc(N3CCCCC3)cc2)cc1 | n | n | n | 82.4 | n | n
O=C(Nc1c(Cl)cccc1Cl)Oc1cccc2cccnc12 | x | n | n | n | x | 51.2
CCC1=NN2C(=N)/C(=C/c3c(C)nn(-c4ccccc4)c3Cl)C(=O)N=C2S1 | n | n | n | n | n | n
CCOC(=O)c1ccc(-c2c(C)cc3oc(=O)cc(-c4ccccc4)c3c2C)cc1 | n | n | n | n | x | n
O=C(N1CCCCC1)C1(c2ccccc2)CCOCC1 | n | n | n | n | n | n
Cc1ccc(N2CCN(S(=O)(=O)c3c(C)nc4sccn4c3=O)CC2C)cc1 (stereo not given) | x | n | n | n | x | n
CCCCCCCCCCCCCCCC[n+]1cccc(C(=O)N(CC)CC)c1 | n | n | n | n | n | 65.9!
C/C(=N\NC(=O)c1cc(-c2cccnc2)nc2ccccc12)c1ccc(O)cc1O | n | n | 48.9 | n | n | n
COc1c(/C=C2\SC(=Nc3ccccc3Cl)NC2=O)cccc1[N+](=O)[O-] | n | n | n | n | n | n
Cc1cc(C)c2c(c1)CC(C)(C)CC2=O | n | n | n | 56.8 | x | n
O=C(c1ccc2nc3ccccc3c(=O)n2c1)N1CCN(Cc2ccc3c(c2)OCO3)CC1 | n | n | n | 39.0 | n | n
SMILES | ATG4B inhibitor | CSN deneddyl inh | SENP1 inh | HNF4A DNA FP | TPT1 inhibitor | Rpn11 inh
CN(C)c1ccc(C(=O)C(=O)N2CCN(c3ccccc3)CC2)cc1 | x | n | n | n | x | x
Cn1cccc1/C=C1\SC(=O)N(c2ccccc2)C1=O | n | 43.3 | n | n | n | n
Nc1ccc2c(Cl)cc(Cl)cc2c1 | x | n | n | n | x | n
Cc1cc(C)nc(Sc2ccc(/C=C(\C#N)C(=O)Nc3ccccc3)o2)n1 | n | n | n | 71.3 | n | n
Cc1ccc(N(C(=O)CCC(=O)Nc2cc(C)on2)C(C(=O)NC2CCCC2)c2ccccc2)cc1 (stereo not given) | n | n | n | n | n | n
CS(=O)(=O)N1N=C(c2ccccc2)CC1c1ccc2c(c1)OCO2 (stereo not given) | n | n | n | n | n | x
Cc1ccc2c(c1)C(c1ccncc1)=NNC(c1ccc(F)cc1)=N2 | n | n | n | n | n | n
Cn1cccc1/C=C1\SC(=Nc2ccccc2)NC1=O | n | n | n | n | n | n
Cc1sc2nc(CSCC(=O)N(CCC#N)c3ccccc3)[nH]c(=O)c2c1C | n | n | n | n | n | 41.7
Cc1ccc(N=C2NC(=O)/C(=C\c3ccco3)S2)cc1 | n | n | n | n | n | n
CC1CC1c1ccc(/C=C(\C#N)C(=O)Nc2ccc(Cl)cc2)o1 (stereo not given) | n | n | n | n | n | n
O=[N+]([O-])c1ccc(-c2cn3nc(-c4ccccc4)c(-c4ccccc4)nc3n2)cc1 | n | n | n | n | n | x
CCCCNC(=O)c1sc(=S)n2c1[nH]c(=O)c1ccc(C(=O)NCCc3ccc(OC)c(OC)c3)cc12 | n | n | 44.6 | n | n | n
N=C1/C(=C\c2ccc(-c3ccc(C(=O)O)cc3)o2)C(=O)N=C2SC=C(c3ccccc3)N12 | n | n | n | n | x | +
COCCNc1cc(N)c([N+](=O)[O-])cc1[N+](=O)[O-] | n | n | n | 44.6 | n | n
COc1ccc(/C=C/C(=O)Nc2sc3c(c2C(=O)NCc2cccnc2)CCCC3)cc1 | n | n | n | n | n | n
Cc1cccc(C)c1NC(=O)CNC(=O)C(C)NC(C)c1ccccc1Br (stereo not given) | n | n | n | n | x | n
COc1ccc(-c2c(C#Cc3ccsc3)c3cc(-c4ccc(OC)c(F)c4)ccc3n2C)cc1 | n | n | n | n | x | n
Cc1ccc2nc(N3C(=O)C(O)=C(C(=O)c4cc5ccccc5o4)C3c3cccs3)sc2c1 (stereo not given) | n | n | n | n | n | 55.5
O=C(CSc1nc(-c2ccc(F)cc2)nc2c1Cc1ccccc1O2)Nc1ccc(C(=O)O)cc1 | n | n | n | n | x | 162.6
CCOC(=O)[C@]12CCC=C1N(Cc1ccc3c(c1)OCO3)C(=O)[C@H](CC(=O)N1CCOCC1)C2 | x | n | n | n | x | x
Cc1ccc(Cc2c(-c3cccc(Cl)c3)nc3ccc(Cl)cn23)cc1 | x | 38.7 | n | n | x | n
COc1ccc(C2C(C(=O)c3ccccc3)N3c4ccccc4C=CC3C2[N+](=O)[O-])cc1 (stereo not given) | n | 36.7 | n | n | x | x
Cc1ccc(S(=O)(=O)N2CCCN(C(=O)c3cc4ccccc4[nH]3)CC2)cc1 | n | n | n | n | n | n
C#CCN1C(=O)S/C(=C\c2ccc(N3CCOCC3)cc2C)C1=O | n | n | n | n | n | n

High-throughput results: PubChem BioAssay, several laboratories
